INS promoter inh = inhibitors of insulin promoter-driven GFP, primary screen, imaging, TRM-6 cells (human fetal islet line), eGFP reporter, cell count. inhibition, % at 2 µM. reporter expression induced with tamoxifen. AID 1273, 2008. actives 0.9% (n = 130,000);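 active = inhibition above the mean plus 3 SD, with well images judged a real hit on visual review, cut at about 60% in these data, passing the limit was not always enough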
NPY Y1 blocker = NPY-Y1 receptor antagonists, primary screen, cell-based; Neuropeptide Y receptor type 1 (Homo sapiens), P25929; HEK293-CNG Y1 cells, membrane potential fluorescence; NPY at EC95, then isoproterenol; inhibition, % at 3.6 µM; actives 1% (n = 200,000);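 active = inhibition above the campaign mean inhibition of all tested compounds plus 3 SD, cut at about 20% in these data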;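 note: 0% = DMSO wells given NPY plus isoproterenol and 100% = isoproterenol alone without NPY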
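Test system – HEK293 Y1/CNG channel cell line · Also added – NPY agonist 25 nM, then isoproterenol 1 µM plus Ro 20-1724 25 µM · Compound dosing – one concentration, 3.6 µM, in 0.4% DMSO · Schedule – compound incubation 1 h at room temperature, readout 45 min post-stimulation · Technique – fluorescence, membrane potential probe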
NPY-Y2 antag = NPY-Y2 receptor antagonists, primary screen, cell-based; Neuropeptide Y receptor type 2 (Homo sapiens), P49146; NPY-Y2 expressing cells, antagonist mode; inhibition, % at 2.7 µM; actives 0.99% (n = 140,000); AID 793, 2007; in the data active = inhibition above about 17%;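 note: 0% = vehicle with agonist challenge and 100% = reference antagonist with challenge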
Target sequence (P49146 whole entry, looked up): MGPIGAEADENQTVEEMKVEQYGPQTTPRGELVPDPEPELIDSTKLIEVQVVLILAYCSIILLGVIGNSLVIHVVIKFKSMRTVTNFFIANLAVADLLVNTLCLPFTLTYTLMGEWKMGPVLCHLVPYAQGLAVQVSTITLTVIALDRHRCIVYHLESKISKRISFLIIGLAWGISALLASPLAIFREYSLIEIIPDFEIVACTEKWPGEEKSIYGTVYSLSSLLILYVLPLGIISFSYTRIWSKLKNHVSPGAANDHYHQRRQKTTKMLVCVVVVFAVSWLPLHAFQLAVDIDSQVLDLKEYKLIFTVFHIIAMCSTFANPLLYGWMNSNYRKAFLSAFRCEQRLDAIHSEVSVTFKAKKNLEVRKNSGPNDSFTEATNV
NPY-Y2 PAM-ag = NPY-Y2 potentiators or agonists, primary screen, cell-based; AID 1359, 2008; activation, % at 3.6 µM; cells expressing NPY-Y2, potentiator/agonist read-out; Neuropeptide Y receptor type 2 (Homo sapiens), P49146; actives 0.45% (n = 220,000); in the data active = activation above about 27%;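 note: cells stimulated with NPY near EC25 plus isoproterenol at EC100; 0% = vehicle plus submaximal agonist and 100% = vehicle plus saturating agonist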
RAM inhibit = inhibitors of the yeast RAM network, primary screen, dse1pr::URA3 reporter, 5-FOA selection; S. cerevisiae dse1pr::URA3 reporter, 5-FOA growth OD615, 2 d; analog-sensitive cbk1-as2 kinase mutant strain; actives 1.8% (n = 190,000); AID 868, 2007; inhibition, % at 50 µM;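 active = inhibition above a set limit, 3 SD over mean compound inhibition, cut at about 8.4% in these data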;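 note: 0% = DMSO-only wells with no growth and 100% = 10 µM 1-NA-PP1 full growth; inhibition rescues growth on 5-FOA so higher OD means more RAM inhibition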
NPY-Y1 PAM-ag = NPY-Y1 receptor potentiators or agonists, primary screen, cell-based; Neuropeptide Y receptor type 1 (Homo sapiens), P25929; NPY-Y1 expressing cells, potentiator/agonist activation; activation, % at 3.6 µM; actives 0.37% (n = 220,000); AID 1304, 2008; in the data active = activation above about 33%, passing the limit was not always enough;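 note: cells stimulated with NPY at EC10 then isoproterenol at EC100; 0% = low agonist plus stimulus and 100% = saturating agonist plus stimulus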
* = called active by the depositor. Shown are actives, neighbours in structure and some others; about 3.8% of the full set was active somewhere.

For CO/N=C/C(=N\Nc1ccc(OC)cc1)C(=O)c1ccc(F)cc1 the results were INS promoter inh 29, NPY Y1 blocker 1, NPY-Y2 PAM-ag -1, RAM inhibit 9.2* and NPY-Y1 PAM-ag 2.
`O=S(=O)(NCC(Nc1ccccc1)c1ccccc1)c1ccc(Cl)cc1` (centres undefined) gave INS promoter inh -41, NPY Y1 blocker -8, NPY-Y2 antag -1, NPY-Y2 PAM-ag 10, RAM inhibit 9.2* and NPY-Y1 PAM-ag 22.
`Cc1ccc(-n2nnnc2SCC(=O)NC2CCCc3ccccc32)c(C)c1` (centres undefined) gave INS promoter inh -31, NPY Y1 blocker 3, NPY-Y2 antag 5, NPY-Y2 PAM-ag -5, RAM inhibit 8.5* and NPY-Y1 PAM-ag 9.
`COc1ccc(-c2nnc(SC(C)C(=O)NCc3ccc4c(c3)OCO4)n2Cc2ccco2)cc1` (centres undefined) gave INS promoter inh -46, NPY Y1 blocker 37*, NPY-Y2 antag 51*, NPY-Y2 PAM-ag -15, RAM inhibit 3 and NPY-Y1 PAM-ag -3.
Screening Cc1ccccc1-c1nc2ccccc2c(=O)n1/N=C/c1ccccc1[N+](=O)[O-] returned NPY Y1 blocker 0, NPY-Y2 antag 1, NPY-Y2 PAM-ag -7, RAM inhibit 2 and NPY-Y1 PAM-ag -6.
CCC(C)N(CC(=O)Nc1cccc(C)c1C)C(=O)CCl (centres undefined) was read as INS promoter inh 100*, NPY Y1 blocker 5, NPY-Y2 PAM-ag -12, RAM inhibit 1 and NPY-Y1 PAM-ag -12.
COc1ccc(CCNC(=O)CSc2ncn[nH]2)cc1 was read as INS promoter inh 86*, NPY Y1 blocker -2, NPY-Y2 antag 2, NPY-Y2 PAM-ag 2, RAM inhibit 0 and NPY-Y1 PAM-ag -3.
`O=C(CCCOc1ccccc1)Nc1cccc([N+](=O)[O-])c1` gave INS promoter inh 77*, NPY Y1 blocker 5, NPY-Y2 PAM-ag -2, RAM inhibit 0 and NPY-Y1 PAM-ag -11.
For N#CCCN1CCNCC1 the results were INS promoter inh 68*, NPY Y1 blocker 3, NPY-Y2 antag 3, NPY-Y2 PAM-ag 15, RAM inhibit 0 and NPY-Y1 PAM-ag -11.
`CCOC(=O)/C(=N\Nc1ccccc1Cl)N1CCN(c2ccccc2OC)CC1` gave INS promoter inh 33, NPY Y1 blocker 12, NPY-Y2 PAM-ag -8, RAM inhibit 7 and NPY-Y1 PAM-ag -1.
For Cc1cccc(C)c1N1CCN(S(=O)(=O)N(C)C)CC1 the results were INS promoter inh -61, NPY Y1 blocker 4, NPY-Y2 PAM-ag 13, RAM inhibit 2 and NPY-Y1 PAM-ag 10.
Cc1cc2ncn(CCOc3ccccc3C#N)c2cc1C was read as INS promoter inh 37, NPY Y1 blocker 4, NPY-Y2 antag 2, NPY-Y2 PAM-ag 12, RAM inhibit 2 and NPY-Y1 PAM-ag 3.
Screening CCC(CC)C(=O)NCc1ccc(Cl)cc1 returned INS promoter inh 18, NPY Y1 blocker -3, NPY-Y2 PAM-ag 0, RAM inhibit 0 and NPY-Y1 PAM-ag 8.
`CSc1nc(-c2ccco2)nn1C(=O)c1ccco1` gave NPY Y1 blocker 3, NPY-Y2 antag -1, NPY-Y2 PAM-ag 10, RAM inhibit 0 and NPY-Y1 PAM-ag -2.
O=C(c1ccc(CSc2nc3ccncc3[nH]2)cc1)N1CCN(c2cccc(Cl)c2)CC1 was read as INS promoter inh -46, NPY Y1 blocker 1, NPY-Y2 antag -1, NPY-Y2 PAM-ag 36*, RAM inhibit 0 and NPY-Y1 PAM-ag 50*.
For COc1cc(OC)cc(C(=O)NCc2ccc(-n3cccc3)cc2)c1 the results were INS promoter inh 7, NPY Y1 blocker 5, NPY-Y2 PAM-ag -24, RAM inhibit 11* and NPY-Y1 PAM-ag 0.
